Measurements reported in ChEMBL document CHEMBL1800057, “Discovery of dual inducible/neuronal nitric oxide synthase (iNOS/nNOS) inhibitor development candidate 4-((2-cyclobutyl-1H-imidazo[4,5-b]pyrazin-1-yl)methyl)-7,8-difluoroquinolin-2(1H)-one (KD7332) part 2: identification of a novel, potent, and selective series of benzimidazole-quinolinone …” (J Med Chem, 2010).

Columns and labels:
Homo sapiens [1] = organism: Homo sapiens; assay: Ratio of IC50 for human nNOS to EC50 for human iNOS
Nitric oxide synthase 3 = molecular target: T1, Nitric oxide synthase 3 (Homo sapiens, UniProt P29474); assay: Inhibition of human eNOS expressed in HEK293 cells assessed as inhibition A23187 induced nitric oxide production incubated for 24 hrs measured after 18 hrs of […] challenge using 2,3-diaminonaphthalene by fluorescence assay; format: cell-based
T1 sequence (P29474 whole entry): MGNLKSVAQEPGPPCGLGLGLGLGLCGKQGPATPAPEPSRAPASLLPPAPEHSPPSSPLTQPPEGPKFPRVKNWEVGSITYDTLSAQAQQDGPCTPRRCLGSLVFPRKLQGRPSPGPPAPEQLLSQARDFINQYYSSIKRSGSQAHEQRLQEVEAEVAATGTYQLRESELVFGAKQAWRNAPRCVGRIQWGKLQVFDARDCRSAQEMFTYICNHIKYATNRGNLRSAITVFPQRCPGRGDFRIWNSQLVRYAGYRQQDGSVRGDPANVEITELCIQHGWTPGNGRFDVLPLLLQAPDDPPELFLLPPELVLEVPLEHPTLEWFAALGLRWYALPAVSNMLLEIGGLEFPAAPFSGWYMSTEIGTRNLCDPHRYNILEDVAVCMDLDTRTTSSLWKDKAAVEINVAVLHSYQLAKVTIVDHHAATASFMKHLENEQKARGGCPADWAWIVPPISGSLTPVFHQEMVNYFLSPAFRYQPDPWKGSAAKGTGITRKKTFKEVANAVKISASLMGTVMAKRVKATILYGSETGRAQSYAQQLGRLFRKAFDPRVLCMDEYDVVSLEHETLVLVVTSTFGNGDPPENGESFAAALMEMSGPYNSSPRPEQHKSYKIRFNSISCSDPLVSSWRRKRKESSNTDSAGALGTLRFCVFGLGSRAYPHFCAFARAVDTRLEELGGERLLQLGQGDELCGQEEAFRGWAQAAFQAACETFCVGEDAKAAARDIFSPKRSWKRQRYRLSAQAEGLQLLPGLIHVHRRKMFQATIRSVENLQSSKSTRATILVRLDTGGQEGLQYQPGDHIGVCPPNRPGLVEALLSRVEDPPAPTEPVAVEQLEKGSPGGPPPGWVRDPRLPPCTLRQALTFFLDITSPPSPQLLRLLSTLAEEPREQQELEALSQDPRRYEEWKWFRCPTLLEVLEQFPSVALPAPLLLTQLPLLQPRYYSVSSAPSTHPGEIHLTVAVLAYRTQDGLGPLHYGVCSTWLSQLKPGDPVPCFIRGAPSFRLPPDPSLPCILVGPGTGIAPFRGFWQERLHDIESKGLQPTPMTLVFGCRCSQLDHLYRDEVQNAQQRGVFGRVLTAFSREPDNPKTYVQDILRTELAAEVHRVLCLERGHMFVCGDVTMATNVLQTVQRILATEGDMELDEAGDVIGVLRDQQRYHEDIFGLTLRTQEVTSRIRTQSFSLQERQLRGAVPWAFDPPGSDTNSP
Method in brief: (§1)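 HEK293 cells transfected for 4 h at 37 °C with human nNOS (10 μg) or human eNOS (15 μg) plasmid (Fugene 6, 3:1). Cells replated at 5e5 cells/mL and dosed with compound at once; SEITU (100 μM final) as positive control. After 24 h, cells activated with A23187 (83 nM final) for eNOS or ionomycin (30 μM final) for nNOS. NO read 18 h later as nitrite-DAN fluorescence.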

[2] = molecular target: Nitric oxide synthase, inducible (Homo sapiens, UniProt P35228); assay: Inhibition of human iNOS expressed in HEK293 cells assessed as inhibition of nitric oxide production after 18 hrs using 2,3-diaminonaphthalene by fluorescence assay; format: cell-based
Nitric oxide synthase, inducible, sequence (P35228 whole entry): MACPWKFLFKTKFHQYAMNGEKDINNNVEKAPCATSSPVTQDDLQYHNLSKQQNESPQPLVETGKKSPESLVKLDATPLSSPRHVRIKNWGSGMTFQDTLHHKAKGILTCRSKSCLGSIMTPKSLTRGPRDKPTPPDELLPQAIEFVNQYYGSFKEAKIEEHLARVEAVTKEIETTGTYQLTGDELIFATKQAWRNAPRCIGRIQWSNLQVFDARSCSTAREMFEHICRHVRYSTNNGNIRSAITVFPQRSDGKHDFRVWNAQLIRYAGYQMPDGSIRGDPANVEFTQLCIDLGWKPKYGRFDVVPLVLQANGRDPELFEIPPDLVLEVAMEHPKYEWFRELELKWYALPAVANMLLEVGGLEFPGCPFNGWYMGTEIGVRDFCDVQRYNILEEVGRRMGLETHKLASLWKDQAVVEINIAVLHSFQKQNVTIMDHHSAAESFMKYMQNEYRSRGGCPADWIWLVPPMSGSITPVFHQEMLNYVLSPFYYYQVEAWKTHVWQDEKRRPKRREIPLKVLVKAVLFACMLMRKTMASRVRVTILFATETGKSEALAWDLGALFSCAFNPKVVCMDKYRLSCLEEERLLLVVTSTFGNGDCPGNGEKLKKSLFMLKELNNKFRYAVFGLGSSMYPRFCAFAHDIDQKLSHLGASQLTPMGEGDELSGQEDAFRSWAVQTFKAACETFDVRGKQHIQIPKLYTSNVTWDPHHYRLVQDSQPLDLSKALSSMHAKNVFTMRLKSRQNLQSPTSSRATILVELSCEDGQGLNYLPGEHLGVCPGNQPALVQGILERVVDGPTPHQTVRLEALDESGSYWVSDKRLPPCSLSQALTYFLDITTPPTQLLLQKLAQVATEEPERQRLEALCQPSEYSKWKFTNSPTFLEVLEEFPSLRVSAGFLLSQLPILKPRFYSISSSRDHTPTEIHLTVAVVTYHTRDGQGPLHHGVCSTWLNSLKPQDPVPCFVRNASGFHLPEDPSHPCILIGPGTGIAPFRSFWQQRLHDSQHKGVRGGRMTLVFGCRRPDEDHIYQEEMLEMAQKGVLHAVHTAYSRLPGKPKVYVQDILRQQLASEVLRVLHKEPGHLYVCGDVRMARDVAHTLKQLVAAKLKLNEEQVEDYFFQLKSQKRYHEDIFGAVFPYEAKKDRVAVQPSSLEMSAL
Method in brief: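 HEK293 cells grown to ~70% confluence in DMEM/10% FBS with pen/strep, transiently transfected with 10 μg human or murine iNOS plasmid plus Fugene 6 for 4 h at 37 °C, 10% CO2. Cells replated at 5e5 cells/mL and dosed with compound at once; 1400W (100 μM final) as positive control. After 18 h, DAN (10 μg/mL final) in HCl (0.1 N final) added for 20 min at room temperature. Fluorescence read after NaOH (0.12 N final).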

Nitric oxide synthase 1 = Nitric oxide synthase 1 (Homo sapiens, UniProt P29475); assay: Inhibition of human nNOS expressed in HEK293 cells assessed as inhibition ionomycin induced nitric oxide production incubated for 24 hrs measured after 18 hrs of ionomycin challenge using 2,3-diaminonaphthalene by fluorescence assay; format: cell-based; method in brief: as §1
Nitric oxide synthase 1, sequence (P29475 whole entry): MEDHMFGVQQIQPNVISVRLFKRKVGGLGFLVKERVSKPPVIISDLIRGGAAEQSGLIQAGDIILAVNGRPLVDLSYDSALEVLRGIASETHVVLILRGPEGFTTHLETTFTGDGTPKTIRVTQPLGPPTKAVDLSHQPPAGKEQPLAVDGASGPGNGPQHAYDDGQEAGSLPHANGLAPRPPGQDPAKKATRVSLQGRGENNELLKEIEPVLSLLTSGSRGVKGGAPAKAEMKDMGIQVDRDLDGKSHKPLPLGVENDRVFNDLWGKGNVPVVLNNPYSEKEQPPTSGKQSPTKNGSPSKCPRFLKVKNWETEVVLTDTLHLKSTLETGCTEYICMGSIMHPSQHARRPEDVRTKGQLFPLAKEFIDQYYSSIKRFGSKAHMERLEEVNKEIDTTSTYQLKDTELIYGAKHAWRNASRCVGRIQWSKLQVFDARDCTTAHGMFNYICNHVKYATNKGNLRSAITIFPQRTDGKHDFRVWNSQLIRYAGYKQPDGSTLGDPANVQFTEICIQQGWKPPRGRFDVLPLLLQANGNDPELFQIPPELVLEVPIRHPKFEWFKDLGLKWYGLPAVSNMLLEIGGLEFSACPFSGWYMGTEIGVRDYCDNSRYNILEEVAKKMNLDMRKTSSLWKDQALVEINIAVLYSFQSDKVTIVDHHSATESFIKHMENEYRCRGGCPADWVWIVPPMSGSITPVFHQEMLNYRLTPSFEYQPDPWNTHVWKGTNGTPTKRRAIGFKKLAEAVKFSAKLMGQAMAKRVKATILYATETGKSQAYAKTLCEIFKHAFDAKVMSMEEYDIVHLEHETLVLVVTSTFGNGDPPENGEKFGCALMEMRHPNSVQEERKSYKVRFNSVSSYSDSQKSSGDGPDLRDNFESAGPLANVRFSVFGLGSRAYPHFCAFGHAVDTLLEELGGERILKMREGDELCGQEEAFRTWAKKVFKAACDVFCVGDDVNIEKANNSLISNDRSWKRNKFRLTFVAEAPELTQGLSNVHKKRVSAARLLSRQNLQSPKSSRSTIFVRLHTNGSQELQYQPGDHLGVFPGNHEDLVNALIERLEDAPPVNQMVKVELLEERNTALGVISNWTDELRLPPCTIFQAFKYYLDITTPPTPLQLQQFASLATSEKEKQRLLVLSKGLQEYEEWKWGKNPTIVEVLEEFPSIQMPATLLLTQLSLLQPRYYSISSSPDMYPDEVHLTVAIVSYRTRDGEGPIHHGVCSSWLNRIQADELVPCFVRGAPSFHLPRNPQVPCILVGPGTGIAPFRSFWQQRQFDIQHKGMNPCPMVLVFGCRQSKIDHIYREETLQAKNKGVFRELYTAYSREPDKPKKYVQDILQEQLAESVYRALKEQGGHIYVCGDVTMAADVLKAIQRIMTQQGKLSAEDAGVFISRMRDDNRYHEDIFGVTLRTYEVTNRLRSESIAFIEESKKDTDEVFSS

Liver = assay: Half life in mouse liver microsomes assessed as formation of oxidation product and glucuronide conjugate; format: ADME, Microsome
Method in brief: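 Mouse liver microsomes run under combined phase I oxidation and phase II glucuronide conjugation; half-life reported in minutes.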

Homo sapiens [3] = organism: Homo sapiens; assay: Ratio of IC50 for human eNOS to EC50 for human iNOS
[4] = molecular target: T2, Nitric oxide synthase 3 (Homo sapiens) (UniProt P29474); assay: Inhibition of human eNOS expressed in HEK293 cells assessed as inhibition A23187 induced nitric oxide production at 100 uM incubated for 24 hrs measured after 18 hrs of […] challenge using 2,3-diaminonaphthalene by fluorescence assay; format: cell-based
T2 sequence (whole entry): T1 sequence (P29474 whole entry)

Row | Ratio EC50 (Homo sapiens [1]) | EC50 (Nitric oxide synthase 3) | EC50 [2] | EC50 (Nitric oxide synthase 1) | t1/2 (Liver) | Ratio EC50 (Homo sapiens [3]) | inhibition [4] | Compound
1 | 1.3 | 21000 nM | 18000 nM | 24000 nM | > 2 h | 1.2 |  | O=c1cc(Cn2c(C3CCC3)nc3cnccc32)c2ccc(F)c(F)c2[nH]1
2 | 2.9 | 1300 nM | 340 nM | 990 nM | > 2 h | 3.8 |  | Cc1cnccc1-c1nc2ccccc2n1Cc1cc(=O)[nH]c2c(F)c(F)ccc12
3 | 0.7 | 13000 nM | 850 nM | 610 nM | > 2 h | 15 |  | CC(C)c1nc2nccnc2n1Cc1cc(=O)[nH]c2c(F)c(F)ccc12
4 | 3.6 | > 100000 nM | 280 nM | 1000 nM | > 2 h | > 360 |  | O=c1cc(Cn2c(C3CCCC3)nc3nccnc32)c2ccc(F)c(F)c2[nH]1
5 | 23 | > 100000 nM | 290 nM | 6800 nM | > 2 h | > 350 |  | CC(C)Cc1nc2nccnc2n1Cc1cc(=O)[nH]c2c(F)cccc12
6 | 1.6 | > 100000 nM | 460 nM | 730 nM |  | > 220 | < 50% | O=c1cc(Cn2c(C3CCC3)nc3ccncc32)c2ccc(F)c(F)c2[nH]1
7 | 0.9 | 1300 nM | 730 nM | 690 nM | > 2 h | 1.8 |  | CCCc1nc2ccccc2n1Cc1cc(=O)[nH]c2c(F)c(F)ccc12
8 | > 50 |  |  |  |  | > 500 |  | Cc1ncsc1C(=O)N(Cc1cc(=O)[nH]c2c(F)cccc12)c1ccccc1
9 | 1.2 | 15000 nM | 3700 nM | 4300 nM | > 2 h | 4.1 |  | Cc1ncsc1-c1nc2ccccc2n1Cc1cc(=O)[nH]c2c(F)cccc12
10 | 1.6 | 3900 nM | 600 nM | 950 nM | > 2 h | 6.5 |  | O=c1cc(Cn2c(CC3CC3)nc3ccccc32)c2ccc(F)c(F)c2[nH]1
11 | 3.4 |  |  |  |  | 440 |  | CC(C)Cc1nc2nccnc2n1Cc1cc(=O)[nH]c2c(F)c(F)ccc12
12 | 1.3 | 4200 nM | 2200 nM | 2900 nM | 1.07 h | 1.9 |  | O=c1cc(Cn2c(-c3ccncc3)nc3ccccc32)c2ccc(F)c(F)c2[nH]1
13 | 14 |  |  |  |  | > 460 |  | O=c1cc(Cn2c(C3CC(F)(F)C3)nc3nccnc32)c2cccc(F)c2[nH]1
14 | 0.9 | 8800 nM | 590 nM | 520 nM | > 2 h | 15 |  | O=c1cc(Cn2c(C3CCC3)nc3ncccc32)c2ccc(F)c(F)c2[nH]1
15 | 0.9 | 6800 nM | 1600 nM | 1400 nM | > 2 h | 4.3 |  | O=c1cc(Cn2c(C3CC3)nc3ccccc32)c2ccc(F)c(F)c2[nH]1
16 | 9.2 | 9200 nM | 120 nM | 1100 nM | > 2 h | 77 |  | O=c1cc(Cn2c(C3CC(F)(F)C3)nc3nccnc32)c2ccc(F)c(F)c2[nH]1
17 |  | > 100000 nM | 270 nM | 1600 nM | 1.53 h | > 800 | < 50% | Cc1ccnc2c1nc(C1CCC1)n2Cc1cc(=O)[nH]c2c(F)c(F)ccc12
18 | 1.2 | 2900 nM | 540 nM | 650 nM | 0.467 h | 5.4 |  | O=c1cc(Cn2c(CC3CCC3)nc3ccccc32)c2ccc(F)c(F)c2[nH]1
